System: MS2 coat protein
Test: apparent Kd, MS2 coat protein; higher = weaker binding; RNA-MaP array
Method in brief: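 Designed RNAs were transcribed in place on an Illumina sequencing chip from sequenced DNA templates. At room temperature and with or without input ligand, they were incubated with fluorescently labeled MS2 coat protein from 1.5 nM to 3 μM, for 0.8–1.5 h at the lowest and 10–20 min at the highest concentrations. Apparent Kd is the median of the binding-curve fits made per cluster, with designs measured on fewer than 10 clusters excluded.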

[1] = designed as: ON switch for tryptophan, no ligand
[2] = ligand present: tryptophan, designed as: ON switch for tryptophan
[3] = designed as: ON switch for flavin mononucleotide, no ligand
[4] = ligand present: flavin mononucleotide, designed as: ON switch for flavin mononucleotide
[5] = designed as: OFF switch for flavin mononucleotide, no ligand
[6] = ligand present: flavin mononucleotide, designed as: OFF switch for flavin mononucleotide
[7] = designed as: ON switch for theophylline, no ligand
[8] = ligand present: theophylline, designed as: ON switch for theophylline
[9] = ligand present: theophylline, designed as: OFF switch for theophylline
[10] = designed as: OFF switch for tryptophan, no ligand
[11] = ligand present: tryptophan, designed as: OFF switch for tryptophan

| Sequence | apparent Kd [3] | apparent Kd [4] | apparent Kd [5] | apparent Kd [6] | other results |
| --- | --- | --- | --- | --- | --- |
| AUUAACAUGAGGAUCACCCAUGUUUGUCUCCGAGGACCGGUACGGCCGCCACUCGCAGGUUGGAGUCGCUAUAUGGGCGUUCACU | – | – | – | – | apparent Kd [1]: 44.6 nM; apparent Kd [2]: 34.9 nM |
| AUUGAACGUGCAGGAUAUCAAAACCGGAAUCGUUGAGAAGGGCAGUAAUCGGAGAGCACAUGAGGAUCACCCAUGUUCAAUCGA | 15.9 nM | 9.32 nM | – | – | – |
| CACCUUCGUCAAGGAUAUGCGUAAUGUAUAAUCGCAGAAGGUGACGCGAUCUUCAUAACAUGAGGAUCACCCAUGUGGUGAACU | – | – | 436 nM | 312 nM | – |
| CACGAUCGUGAAGGAUAUCGACAUGAGGAUCACCCAUGUUACUCUUACAUCUAUGGUUCAAGUGCCGAGAAGGUCACAGAGGCA | – | – | 13.8 nM | 18 nM | – |
| CACUAUGAGGUCGAUACCAGUACUGAGUUGUACAUGAGGAUCACCCAUGUAAAUGUUCGCUACCCUUGGCAGCGAUAACAUUGCA | – | – | – | – | apparent Kd [7]: 430 nM; apparent Kd [8]: 554 nM |
| CAGGUUCGUACAGGAUAUGGUUACAUGAGGAUCACCCAUGUGCGGUGAGCUGAUUAGUGCACAGUCCAGAAGGGUAGGAUAACA | 852 nM | 684 nM | – | – | – |
| CAGUUACUGUAGAAGGAUAUCAUUAAUACGGAUAUAGGAUAUACUCCGGGUGGAAUCGUGAACAUGAGGAUCACCCAUGUUUCG | – | – | 10.2 nM | 8.6 nM | – |
| CAUCAGGGAUCAGGAUAUACAAUGGGUACAUGAGGAUCACCCAUGUAGACGCCAACACUGUCAUUGUAGAAGGGAUUGAGCGAA | 55.1 nM | 29.8 nM | – | – | – |
| CCAAAGUAAGGAUAUCGAAGAACCACAACCGACGGAACGAACGAGAAGGUACAUGAGGAUCACCCAUGUGAUAG | – | – | 11.6 nM | 19.7 nM | – |
| CCAGAUUUAGGAUAUACAUGAGGAUCACCCAUGUGGGAUUUAGUGCGGUUUAUGCAACGUAGAAGGAAAUCAGG | – | – | 31.6 nM | 71.4 nM | – |
| CCAGGUUGAAUAGGAUAUCGAGUCCGUCACAUGAGGAUCACCCAUGUAUGCCAAGCUAGAGCGUGCGAGAAGGAUUAGGCCAUC | – | 15.5 nM | – | – | – |
| CCCAGGAUUCAAGGAUAUCGCAAUGAACAUGAGGAUCACCCAUGUUUCUACCCCUCAGCGCACGGCGAGAAGGUGACUUUAGCG | – | – | 12.8 nM | 12.3 nM | – |
| CCGAUAAUCAAACAUGAGGAUCACCCAUGUUCUGGACGGUUCGAGGAUAUGGCACAAGGUAUCUUCCAGAAGGCGAGCCGGUGA | 8.04 nM | 5.98 nM | – | – | – |
| CCGGCGCGAUUAUGGGUUUGCUUUUACGAUACCAGCCGCGUUCCGGGCCCUUGGCAGCGUGUAACAUGAGGAUCACCCAUGUUCA | – | – | – | – | apparent Kd [9]: 13.2 nM |
| CCUUUAGAUGUGAGGAUAUGUACUUGACUUUCAUGACAGAAGGCACAUGAGGAUCACCCAUGUAGUGUCAUUGG | – | – | 10.4 nM | 36.4 nM | – |
| CGAACUAGCUAGAAGGAACAGGCGACUAAAGUGUUAGGAUAUAGGCGUAUGUGCAGACAUGAGGAUCACCCAUGUGUCGAAUUU | – | – | 17.8 nM | 14.7 nM | – |
| CGACAGCACAUAGGAUAUCAGCAAGAACUAACAUGAGGAUCACCCAUGUAUGGAUGAACAUAAAAUGAGAAGGAAGGCGAAUUA | 22.2 nM | 17.9 nM | – | – | – |
| CGACGAUCAGAAGGAUAUUAAAUCGUCAAUCUCGUGACAUGAGGAUCACCCAUGUAGCCCGUGGUUAAGAAGGUCUUGGUUGUG | – | – | 92.4 nM | 58 nM | – |
| CGAGUCUUAUAGAAGGUAGACAUGAGGAUCACCCAUGUACUGGCAACGAAUAGUCGUAGUACACCUAAGGAUAUAUGGGAUGAG | 74.7 nM | 52.3 nM | – | – | – |
| CGAUUACAUGAGGAUCACCCAUGUCAGGAUAUAAUUUGCACAGCCGGGCAGGCCGUGGUUAGAAGGGACGUACA | – | – | 9.09 nM | 8.75 nM | – |
| CGCCCGUACUCAGGAUAUCGAAGUACGAGCCAAAUUAUGUCGGACAUGAGGAUCACCCAUGUGGGCGAGAAGGGAGAACGUGCG | – | – | 29.4 nM | 16.4 nM | – |
| CGCCCUAAAGAUAAGGAUAUUCAGUUAGUAACAUGAGGAUCACCCAUGUGCACAUUUCACUUGAUGAAGAAGGUAUCUGGAACAUU | 8.27 nM | 6.1 nM | – | – | – |
| CGCCUACAGGUGUACUAUUGUGGUGAAGAUACCAGAUAGCCCAAUAUCCCUUGGCAGCUUCAGACAUGAGGAUCACCCAUGUAUC | – | – | – | – | apparent Kd (designed as: OFF switch for theophylline, no ligand): 15.5 nM; apparent Kd [9]: 27.6 nM |
| CGGCAGAAAGUGAGGAUAUCGGUUGUAUGAGGAGACGAGAAGGCACAUGAGGAUCACCCAUGUUAGUAGUCCAC | – | – | 9.54 nM | 8.8 nM | – |
| CGGGUAACCGAGAAGGACUUAAGACUACGUUAAGUAGGAUAUCGAUUUGUUACAUGAGGAUCACCCAUGUCUGGUCUUGACCGC | – | – | 8.66 nM | 9.67 nM | – |
| CGUAUACAUGAGGAUCACCCAUGUACUCCCGUGUAAGGCGAGAAGGAUAUGUUCCCGGCUACUUAACAGAAGGUCUUGGCGCUU | – | – | 14.9 nM | 11.2 nM | – |
| CGUGAUCGCAGAAAGGAUAUUUGGCCUGUAACAUGAGGAUCACCCAUGUUCAAAUGUGACUUACUAAAGAAGGUUCGAAGAUCCAA | 7.23 nM | 7.11 nM | – | – | – |

| Sequence | apparent Kd [3] | apparent Kd [4] | apparent Kd [5] | apparent Kd [6] | other results |
| --- | --- | --- | --- | --- | --- |
| CUCGUGUUAGGAUAUGACGUCCCGCGCUCCGUUAACUAAUUUCAGAAGGAACAUGAGGAUCACCCAUGUUGGUG | – | – | 150 nM | 59.7 nM | – |
| CUCGUUUAAGAGGAUAUUUCGUCCGCUCUCGGGAAAGAAGGCUUGACAUGAGGAUCACCCAUGUAUACGUUGGA | – | – | 9.46 nM | 13.9 nM | – |
| CUUCUUCGUGCAGGAUAUAAGGGAACACGAUGACAUGAGGAUCACCCAUGUUCUAUAAGCAGGCUUUAGAAGGGCAUUUUGGAU | 27.1 nM | 20.1 nM | – | – | – |
| GAACAAUGCCUAGGAUAUCUUACGAUUGAAAACAGAGAAGGAGGGACCGAACAUGAGGAUCACCCAUGUAGAUGUGGGACGUGG | – | – | 77.2 nM | 84.5 nM | – |
| GAACCCAAGGUGAGGAUAUUCGAAGCAACAAAAGGGAAGAAGGCACAUGAGGAUCACCCAUGUAAGAAAGAUAA | – | – | 8.35 nM | 9.52 nM | – |
| GACAUAUGCUAUGCGCAGGCUACCCUCAGCCGAGGACCGGUACGGCCGCCACUCGUACUACCACAUGAGGAUCACCCAUGUUAUC | – | – | – | – | apparent Kd [10]: 17.2 nM; apparent Kd [11]: 18.2 nM |
| GACAUGGGACAGAAGGCGCGUCACAUUUUUAUGCGAGGAUAUGUCACUACAUGAGGAUCACCCAUGUGAGUUGGGAUCUCGAAA | – | – | 26.5 nM | 64.1 nM | – |
| GACGAACAUGAGGAUCACCCAUGUUAACCGAUCACCACGUUCAGAAGGAGGGACAUAACGAGCACCUAGGAUAUGACCAAACAC | 24.2 nM | 14.1 nM | – | – | – |
| GACUACAUAGUCAGGAUAUGUGAUUAAUAAUAUCAACAGAAGGGACAUGAGGAUCACCCAUGUGUGCGAGUGGA | – | – | 14.5 nM | 33.2 nM | – |
| GAUCUCCGCGAGAAGGCUGAGCGGUCACUAGCCAGAGGAUAUCGUCACGCGCAGGGAAAACAUGAGGAUCACCCAUGUGUAAGU | – | – | 10.7 nM | 10.6 nM | – |
| GAUGCACAUGAGGAUCACCCAUGUCCUGAUACCAGAACGCGACUUUUCCCUUGGCAGCAGAAUUCACUUUUUUACAUUCAUACUG | – | – | – | – | apparent Kd [7]: 22.1 nM; apparent Kd [8]: 22.9 nM |
| GCAAUUUGACGAGGAUAUGGUCUAUUUUUUUACCCAGAAGGCGUCGCCCACAUGAGGAUCACCCAUGUUCAUGGAUAGGAAAUA | – | – | 11.9 nM | – | – |
| GCACUUAUAGCAGGAUAUCUUUAAACACCGAAAGGUAGCGGUACAUGAGGAUCACCCAUGUCAACAGAGAAGGGCUCAUAGUCU | 11.1 nM | 8.63 nM | – | – | – |
| GCAGGACAUGAGGAUCACCCAUGUGAUACUAUGACAGGAUAUGAUUGAAAACUUACUAGAACAGAAGGGUCGUGUA | 94.3 nM | 34.5 nM | – | – | – |
| GCAUAGUAAAAUGAUACCAGAGUCAAAACAGACAUGAGGAUCACCCAUGUGCAUAUACAACUCCCUUGGCAGCAUUAAAACGGGA | – | – | – | – | apparent Kd [7]: 17.1 nM; apparent Kd [8]: 13 nM |
| GCAUUAACAAAGGAUAUGCAUUUCGUCAAUGUAGCAGAAGGUUGUACAUGAGGAUCACCCAUGUGUGAUCGAAC | – | – | 26 nM | 56.6 nM | – |
| GCCAAGCAGGGAGGAUAUACAGGCAAUAAGUGAUUAGAAGAACAAAACAUGAGGAUCACCCAUGUGAAGAAGGCCCAUUCGGAA | – | – | 12.1 nM | 10.9 nM | – |
| GCCAAGCUCUAAGGAUAUGUUCACACCGGUGAGACAGAAGGUAGUAGUGUACUGCACAUGAGGAUCACCCAUGUAAACGGAUAA | 64.2 nM | 14.9 nM | – | – | – |
| GCCACGCUAGAAGGAUAUUUGCCAUAAGUACGGAAAGAAGGUCUCGCCGGAUCGAACAUGAGGAUCACCCAUGUGUGGGUCAGA | 43.8 nM | 26 nM | – | – | – |
| GCCGCCGGUGCUUCAUUCCCUGAGCGACGGCGAGGACCGGUACGGCCGCCACUCGGCUCGGUACAUGAGGAUCACCCAUGUCUUU | – | – | – | – | apparent Kd [10]: 44.7 nM; apparent Kd [11]: 54.5 nM |
| GCGACACUCACGGCCGCCACUGAUUAGCCCAGUAUGGAGCCCACACAUGAGGAUCACCCAUGUCACAGGACCGGGUGGGUCUAUU | – | – | – | – | apparent Kd [1]: 25.8 nM; apparent Kd [2]: 26.8 nM |
| GCGAGGAGGCAGAAGGACUAAAACACGCUACAAGUAGGAUAUGCAUCCUGCACACAUGAGGAUCACCCAUGUAGAUCCUAUCGC | – | – | 78 nM | 151 nM | – |
| GCGGUACAUGAGGAUCACCCAUGUGAUUUAACAGGUUUCAUCAGAAGGACUCACGGUUUGCGACAGUAGGAUAUGAAGGGUAAG | 34.6 nM | 24.6 nM | – | – | – |
| GCUAAUCCAGGAGGAUAUAGGUUCUUUUCUACACAUGAGGAUCACCCAUGUGCAUCCCGGCGUACCUAGAAGGCCUGUCUAAAA | 25.9 nM | 15.5 nM | – | – | – |
| GCUCGAGGGCAAGGAUAUAGGGAGAAACAACGCCUAGAAGGUGCACACAUGAGGAUCACCCAUGUUUCUCUAUGACGGAUCAUC | – | – | 18.1 nM | 17.3 nM | – |
| GCUGAUAUCAAGAAGGCGAUCAGGGAAUAAGAGACAUGAGGAUCACCCAUGUACGCCAUUUGUAUCGAGGAUAUUGAAAAUAGG | 24.4 nM | 7.42 nM | – | – | – |
| GCUGCCUGGACAUGAGGAUCACCCAUGUGGACAAUACUGGCUUAGGAUAUUUGAUUGAAGUUUGGAAAGAAGGAAGCAUACAGC | – | – | 9.17 nM | 8.14 nM | – |
